Test results reported in article PMC7346850 (ACS infectious diseases, 2020).
“Also recorded” adds a separate entry of the source.

Legend:
[1] = tested on: chloroquine-resistant P. falciparum Dd2 cells; experiment: Antiplasmodial dose-response, cell-based SYBR Green I assay, Dd2; parameters: species or system Plasmodium falciparum
In short: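 Chloroquine-resistant P. falciparum Dd2 cultures were tested in dose–response with a cell-based SYBR Green I growth assay to obtain EC50. Each reported value comes from three independent experiments.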

[2] = tested on: HepG2 cells; experiment: Cytotoxicity against HepG2; format: cell-based; conditions: Homo sapiens, HepG2, read-out: EC50 HepG2 cells

- EC50 ([1]; Plasmodium falciparum, DD2, read-out: EC50 Dd2 cells): 76.7 ± 0.74 µM
Structure (SMILES): COC(=O)[C@@H]1[C@H]2C[C@H]3c4[nH]c5ccccc5c4CCN3C[C@@H]2CC[C@@H]1O [Y, yohimbine]
- antiplasmodial activity (in words) ([1]; P. falciparum Dd2 cells): no antiplasmodial activities; also recorded: no antiplasmodial activity
- EC50 [2]: > 100 µM
